For experiment [1], the system named is MH60. In words: Growth inhibition of IL-6-independent mouse MH60 cells after 72 hrs by MTT assay. Format: functional, cell-based. The note with it: MH60, 72 h. The essentials: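 Mouse B-cell/myeloma hybridoma MH-60 subline adapted to grow without IL-6 (rhIL-6 withdrawn gradually), kept in RPMI 1640 + 10% FCS with no rhIL-6. 0.5 × 10^4 cells/well pre-incubated 24 h at 37 °C, 5% CO2, then exposed 72 h to graded compound concentrations. MTT read-out; mean with standard errors of 3–4 experiments.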

Experiment [2] deals with MH60. The experiment can be described thus: Growth inhibition of IL6-dependent mouse MH60 cells after 72 hrs by MTT assay in presence of human recombinant IL6. The class given is functional, cell-based. The note with it: MH60, 72 h. Put shortly:
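IL-6-dependent MH-60 mouse B-cell/myeloma hybridoma kept in RPMI 1640 + 10% FCS containing 0.5 ng/mL recombinant human IL-6. 0.5 × 10^4 cells/well in rhIL-6 medium pre-incubated 24 h at 37 °C, 5% CO2, then treated 72 h with graded compound concentrations. Growth by MTT; mean with standard errors of 3–4 experiments.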
In general terms: Tetrazolium dyes change colour on reduction, which living cells bring about.

Our source for the IC50 values is ChEMBL document CHEMBL1148977, “Inhibitory effects of bufadienolides on interleukin-6 in MH-60 cells” (J Nat Prod, 2004).

SMILES strings stand for the structures.

In the case of `CC(=O)O[C@H]1CC[C@@]2(C)[C@H](CC[C@@H]3[C@@H]2CC[C@]2(C)[C@@H](c4ccc(=O)oc4)C[C@H]4O[C@]342)C1`, the IC50 in experiment [1] and in experiment [2] was over 58.7 µM throughout.

For the compound `CC(C)(C)C(=O)O[C@H]1CC[C@@]2(C)[C@H](CC[C@@H]3[C@@H]2CC[C@]2(C)[C@@H]([C@@]45C=CC(=O)O[C@@H]4O5)C[C@H]4O[C@]342)C1`, the IC50 (usually the concentration at which inhibition is half-maximal) in experiment [1] was 34 µM; in experiment [2] it was 18.1 µM.

For the compound `C[C@]12CCC(=O)C[C@H]1CC[C@@H]1[C@@H]2CC[C@]2(C)[C@@H](c3ccc(=O)oc3)C[C@H]3O[C@]132`, the IC50 in experiment [1] is 8.4 µM; in experiment [2], 2.4 µM.

Regarding `CC(C)(C)C(=O)O[C@H]1CC[C@@]2(C)[C@H](CC[C@@H]3[C@@H]2CC[C@]2(C)[C@@H]([C@]45C=CC(=O)O[C@H]4O5)C[C@H]4O[C@]342)C1`, the IC50 is over 53.2 µM in experiment [1] and 6.8 µM in experiment [2].

Regarding `CCCCC(=O)O[C@H]1CC[C@@]2(C)[C@H](CC[C@@H]3[C@@H]2CC[C@]2(C)[C@@H]([C@@]45C=CC(=O)O[C@@H]4O5)C[C@H]4O[C@]342)C1`, the IC50 in experiment [1] was 19.1 µM; in experiment [2], 6.4 µM.

Regarding `C[C@]12CC[C@H](OC=O)C[C@H]1CC[C@@H]1[C@@H]2CC[C@]2(C)[C@@H]([C@]34C=CC(=O)O[C@H]3O4)C[C@H]3O[C@]132`, the IC50 is over 58.4 µM in experiment [1] and 8.9 µM in experiment [2].

For `C[C@]12CC[C@H](OC=O)C[C@H]1CC[C@@H]1[C@@H]2CC[C@]2(C)[C@@H]([C@@]34C=CC(=O)O[C@@H]3O4)C[C@H]3O[C@]132`, the IC50 in experiment [1] turned out to be 12.9 µM; in experiment [2], 5.6 µM.

`C[C@]12CC[C@H](O)C[C@H]1CC[C@@H]1[C@@H]2CC[C@]2(C)[C@@H]([C@@]34C=CC(=O)O[C@@H]3O4)C[C@H]3O[C@]132`: the IC50 in experiment [1] worked out at 45 µM; in experiment [2] it was 18.3 µM.

In the case of `CC(=O)O[C@@H]1[C@H]2O[C@]23[C@@H]2CC[C@@H]4C[C@@H](O)CC[C@]4(C)[C@H]2CC[C@]3(C)[C@H]1[C@@]12C=CC(=O)O[C@@H]1O2`, the IC50 in experiment [1] and in experiment [2] was over 54.2 µM in each case.

Take `C[C@]12CCC(=O)C[C@H]1CC[C@@H]1[C@@H]2CC[C@]2(C)[C@@H]([C@@]34C=CC(=O)O[C@@H]3O4)C[C@H]3O[C@]132`: the IC50 in experiment [1] was found to be 4.3 µM; in experiment [2] it was 1.3 µM.

As to `C[C@]12CCC(=O)C[C@H]1CC[C@@H]1[C@@H]2CC[C@]2(C)[C@@H]([C@]34C=CC(=O)O[C@H]3O4)C[C@H]3O[C@]132`, the IC50 in experiment [1] came out at 8.3 µM; in experiment [2], 4.3 µM.

As for `CCCC(=O)O[C@H]1CC[C@@]2(C)[C@H](CC[C@@H]3[C@@H]2CC[C@]2(C)[C@@H]([C@@]45C=CC(=O)O[C@@H]4O5)C[C@H]4O[C@]342)C1`, the IC50 came to 17.5 µM in experiment [1] and 2 µM in experiment [2].

With `CCCC(=O)O[C@H]1CC[C@@]2(C)[C@H](CC[C@@H]3[C@@H]2CC[C@]2(C)[C@@H]([C@]45C=CC(=O)O[C@H]4O5)C[C@H]4O[C@]342)C1`, the IC50 was over 54.8 µM in experiment [1] and 9.4 µM in experiment [2].

`C[C@]12CC[C@H](OC=O)C[C@H]1CC[C@@H]1[C@@H]2CC[C@]2(C)[C@@H](c3ccc(=O)oc3)C[C@H]3O[C@]132`: the IC50 in experiment [1] and in experiment [2] was over 60.7 µM each time.

In the case of `CC(=O)O[C@H]1CC[C@@]2(C)[C@H](CC[C@@H]3[C@@H]2CC[C@]2(C)[C@@H]([C@]45C=CC(=O)O[C@H]4O5)C[C@H]4O[C@]342)C1`, the IC50 in experiment [1] was over 56.6 µM; in experiment [2] it was 5.3 µM.

With `CCCCC(=O)O[C@H]1CC[C@@]2(C)[C@H](CC[C@@H]3[C@@H]2CC[C@]2(C)[C@@H]([C@]45C=CC(=O)O[C@H]4O5)C[C@H]4O[C@]342)C1`, the results for the half-inhibitory concentration (IC50) in experiment [1] and in experiment [2] were over 53.2 µM and 11.6 µM, respectively.

On to `C[C@]12CC[C@H](O)C[C@H]1CC[C@@H]1[C@@H]2CC[C@]2(C)[C@@H]([C@@]34C=CC(=O)O[C@@H]3O4)CC[C@]12O`, for which the IC50 in experiment [1] and in experiment [2] was over 62.2 µM in each case.

As to `C[C@]12CC[C@H](O)C[C@H]1CC[C@@H]1[C@@H]2CC[C@]2(C)[C@@H]([C@]34C=CC(=O)O[C@H]3O4)CC[C@]12O`, the IC50 in experiment [1] and in experiment [2] was over 62.2 µM each time.

On to `CC(=O)O[C@H]1CC[C@@]2(C)[C@H](CC[C@@H]3[C@@H]2CC[C@]2(C)[C@@H]([C@@]45C=CC(=O)O[C@@H]4O5)C[C@H]4O[C@]342)C1`, for which the IC50 was found to be 21.9 µM in experiment [1] and 14.3 µM in experiment [2].

For `CC(=O)O[C@@H]1[C@H]2O[C@]23[C@@H]2CC[C@@H]4C[C@@H](O)CC[C@]4(C)[C@H]2CC[C@]3(C)[C@H]1[C@]12C=CC(=O)O[C@H]1O2`, the IC50 in experiment [1] and in experiment [2] was over 54.2 µM throughout.

In the case of `C[C@]12CC[C@H](O)C[C@H]1CC[C@@H]1[C@@H]2CC[C@]2(C)[C@@H]([C@]34C=CC(=O)O[C@H]3O4)C[C@H]3O[C@]132`, the IC50 in experiment [1] is over 62.5 µM; in experiment [2] it was 24.8 µM.

For the compound `C[C@]12CC[C@H](O)C[C@H]1CC[C@@H]1[C@@H]2CC[C@]2(C)[C@@H](c3ccc(=O)oc3)CC[C@]12O` [BUFALIN], the IC50 in experiment [1] was over 64.8 µM; in experiment [2], 31.9 µM.

For `C[C@]12CC[C@H](O)C[C@H]1CC[C@@H]1[C@@H]2CC[C@]2(C)[C@@H](c3ccc(=O)oc3)C[C@H]3O[C@]132` [BUFOGENIN], the figures for the IC50 in experiment [1] and in experiment [2] were over 65.1 µM and 22.9 µM, respectively.

For the compound `CC(=O)O[C@H]1C[C@]2(O)[C@@H]3CC[C@@H]4C[C@@H](O)CC[C@]4(C)[C@H]3CC[C@]2(C)[C@H]1c1ccc(=O)oc1` [BUFOTALIN], the IC50 in experiment [1] and in experiment [2] was over 56.2 µM each time.

With `CC(=O)O[C@H]1[C@H]2O[C@]23[C@@H]2CC[C@@H]4C[C@@H](O)CC[C@]4(C)[C@H]2CC[C@]3(C)[C@H]1c1ccc(=O)oc1` [CINOBUFAGIN], the IC50 in experiment [1] and in experiment [2] was over 56.3 µM each time.
